ChEMBL document CHEMBL4376875, “Synthesis and Biological Evaluation of B-Cell Lymphoma 6 Inhibitors of N-Phenyl-4-pyrimidinamine Derivatives Bearing Potent Activities against Tumor Growth” (J Med Chem, 2020)
One block for each compound: values may come before it. Calls of active or inactive are those of the source. No cut-off for these calls is given here.

Tests used:
SUD4 [1] = test: Antiproliferative activity against human SUDHL4 cells assessed as reduction in cell viability incubated for 72 hrs by CCK8 assay; settings: SU-DHL-4, 72 h
Farage [2] = test: Antiproliferative activity against human Farage cells assessed as reduction in cell viability incubated for 72 hrs by CCK8 assay
DOHH-2 = test: Antiproliferative activity against human DOHH2 cells assessed as reduction in cell viability incubated for 72 hrs by CCK8 assay; settings: DOHH-2, 72 h
OCI-Ly7 = test: Antiproliferative activity against human OCI-LY7 cells assessed as reduction in cell viability incubated for 72 hrs by CCK8 assay; settings: OCI-Ly7, 72 h
Toledo [3] = test: Antiproliferative activity against BCL6-negative human Toledo cells assessed as reduction in cell viability incubated for 72 hrs by CCK8 assay
L02 = test: Cytotoxicity against human LO2 cells assessed as reduction in cell viability incubated for 72 hrs by CCK8 assay; settings: L02, 72 h
[4] = Cytotoxicity against HAF cells assessed as reduction in cell viability incubated for 72 hrs by CCK8 assay; settings: Homo sapiens
NCM460 = test: Cytotoxicity against human NCM460 cells assessed as reduction in cell viability incubated for 72 hrs by CCK8 assay; settings: NCM460, 72 h
PNT1A = test: Cytotoxicity against human PNT1A cells assessed as reduction in cell viability incubated for 72 hrs by CCK8 assay
SUD4 [5] = test: Induction of apoptosis in human SUDHL4 cells assessed as late apoptotic cells at 0.625 uM incubated for 48 hrs by annexin V-FITC and propidium iodide staining based flow cytometry analysis (reference value: 1.39%); type: functional
SUD4 [6] = test: Induction of apoptosis in human SUDHL4 cells assessed as late apoptotic cells at 1.25 uM incubated for 48 hrs by annexin V-FITC and propidium iodide staining based flow cytometry analysis (reference value: 1.39%); type: functional
SUD4 [7] = test: Induction of apoptosis in human SUDHL4 cells assessed as late apoptotic cells at 2.5 uM incubated for 48 hrs by annexin V-FITC and propidium iodide staining based flow cytometry analysis (reference value: 1.39%); type: functional
SUD4 [8] = test: Induction of apoptosis in human SUDHL4 cells assessed as early apoptotic cells at 0.625 uM incubated for 48 hrs by annexin V-FITC and propidium iodide staining based flow cytometry analysis (reference value: 2.62%); type: functional
SUD4 [9] = test: Induction of apoptosis in human SUDHL4 cells assessed as early apoptotic cells at 1.25 uM incubated for 48 hrs by annexin V-FITC and propidium iodide staining based flow cytometry analysis (reference value: 2.62%); type: functional
SUD4 [10] = test: Induction of apoptosis in human SUDHL4 cells assessed as early apoptotic cells at 2.5 uM incubated for 48 hrs by annexin V-FITC and propidium iodide staining based flow cytometry analysis (reference value: 2.62%); type: functional
Mus musculus [11] = test: In vivo inhibition of GC formation in NP-CGG immunized C57BL/6 mouse assessed as splenic GC B cells (GL7+FAS+B220+) at 50 mg/kg/day, ip for 12 days starting from 2 days after NP-CGG addition by flow cytometry (reference value: 1.97%); type: functional; design: scale not given: the % may be the effect or the level left
Farage [12] = test: Antiproliferative activity against human Farage cells transfected with lentivirus expressing BCL6 shRNA assessed as reduction in cell viability at 10 to 80 uM incubated for 72 hrs by CCK8 assay; type: functional, cell-based
Farage [13] = test: Antiproliferative activity against human Farage cells transfected with empty vector lentivirus assessed as reduction in cell viability at 10 to 80 uM incubated for 72 hrs by CCK8 assay; type: functional, cell-based
Method in brief: (§1)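 Lentivirus made by transfection; supernatant collected at 48 h and 72 h. DLBCL cells infected with virus plus 8 μg/mL polybrene for 48 h, then selected in RPMI 1640 with 2 μg/mL puromycin. Transduced cells seeded at 2 × 10⁴ cells/well and exposed to compound for 72 h. CCK8 added, 1-2 h at 37 °C, absorbance read at 450 nm. Run in triplicate.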

Toledo [14] = test: Antiproliferative activity against human Toledo cells transfected with lentivirus overexpressing BCL6 assessed as reduction in cell viability up to 20 uM incubated for 72 hrs by CCK8 assay; type: functional, cell-based; method in brief: as §1
Mus musculus [15] = organism: Mus musculus; settings: C57BL/6, 50 mg/kg
SUD4 [16] = test: Antiproliferative activity against human SUDHL4 cells assessed as living cells and S phase cells at 2.5 uM incubated for 48 hrs by Edu based flow cytometry analysis (reference value: 48.3%)
SUD4 [17] = test: Antiproliferative activity against human SUDHL4 cells assessed as living cells and S phase cells at 1.25 uM incubated for 48 hrs by Edu based flow cytometry analysis (reference value: 48.3%)
SUD4 [18] = test: Antiproliferative activity against human SUDHL4 cells assessed as living cells and S phase cells at 0.625 uM incubated for 48 hrs by Edu based flow cytometry analysis (reference value: 48.3%)
[19] = target: B-cell lymphoma 6 protein (Homo sapiens, UniProt P41182, C67R/C84N/C8Q); test: Inhibition of recombinant human C-terminal GST-tagged BCL6 BTB domain C8Q/C67R/C84N triple mutant expressed in Escherichia coli BL21 (DE3) cells assessed as reduction in SMRT/BTB domain interaction incubated for 1 hr by HTRF assay
[20] = target: B-cell lymphoma 6 protein (Homo sapiens, UniProt P41182); test: Binding affinity to lateral groove of BCL6 BTB domain (unknown origin)
Method in brief: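 GST-tagged BCL6 protein was expressed in E. coli BL21(DE3), purified on glutathione Sepharose, dialysed into PBS and used for biolayer interferometry. GST biosensors were hydrated 10 min in kinetics buffer (1× PBS, 0.02% Tween 20), given a 60 s baseline, then loaded with BCL6-GST at 50 ng/mL for 300-600 s. After a second 60 s baseline, sensors were dipped into serially diluted compound.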

Toledo [21] = test: Antiproliferative activity against human Toledo cells transfected with empty vector lentivirus assessed as reduction in cell viability up to 20 uM incubated for 72 hrs by CCK8 assay; type: functional, cell-based; method in brief: as §1

Structure (SMILES): O=C(O)CCN1C(=O)/C(=C2/C(=O)Nc3ccc(Cl)cc32)SC1=S
- IC50 (SUD4 [1]): 51.3 µM
- IC50 (Farage [2]): 33.9 µM
- IC50 (DOHH-2): 35.1 µM
- IC50 (OCI-Ly7): 39 µM
- IC50 (Toledo [3]): 65.3 µM
- IC50 (L02): > 100 µM
- IC50 [4]: > 100 µM
- IC50 (NCM460): > 100 µM
- IC50 (PNT1A): > 100 µM
- Activity (SUD4 [5]): 1.81%
- Activity (SUD4 [6]): 1.73%
- Activity (SUD4 [7]): 1.96%
- Activity (SUD4 [8]): 2.86%
- Activity (SUD4 [9]): 2.62%
- Activity (SUD4 [10]): 3.19%
- Activity (Mus musculus [11]): 0.73%
- Activity (Farage [12]): Active
- Activity (Farage [13]): Active
- Activity (Toledo [14]): Active
- inhibition (Mus musculus [15]): Active
- Activity (SUD4 [16]): 47.4%
- Activity (SUD4 [17]): 45.1%
- Activity (SUD4 [18]): 48.5%

Structure (SMILES): COc1cc(Nc2nc(N3C[C@@H](C)N[C@@H](C)C3)ncc2F)ccc1NC(=O)c1ccc(Br)s1
- IC50 [19]: > 10 µM

Structure (SMILES): O=C(O)CC(C(=O)O)N1C(=O)/C(=C2/C(=O)Nc3ccc(Br)cc32)SC1=S (stereo not drawn)
- Kd [20]: 138 µM

Structure (SMILES): O=C1Cc2cc(Nc3nc(NCc4cccnc4)ncc3Cl)ccc2N1
- IC50 (SUD4 [1]): 24.3 µM
- IC50 (Farage [2]): 33.5 µM
- IC50 (DOHH-2): 47.6 µM
- IC50 (OCI-Ly7): 33.9 µM
- IC50 (Toledo [3]): 39.5 µM
- IC50 (L02): > 100 µM
- IC50 [4]: > 100 µM
- IC50 (NCM460): > 100 µM
- IC50 (PNT1A): > 100 µM
- Activity (SUD4 [5]): 1.89%
- Activity (SUD4 [6]): 1.97%
- Activity (SUD4 [7]): 1.74%
- Activity (SUD4 [8]): 3.11%
- Activity (SUD4 [9]): 3.43%
- Activity (SUD4 [10]): 3.15%
- Activity (Farage [12]): Active
- Activity (Farage [13]): Active
- Activity (Toledo [21]): Active
- Activity (Toledo [14]): Active
- Activity (SUD4 [16]): 41.2%
- Activity (SUD4 [17]): 41.6%
- Activity (SUD4 [18]): 43.4%

The remaining lines, values ahead:

- IC50 [19]: > 10 µM
Structure (SMILES): COc1ccc(Nc2nc(N3C[C@H](C)C[C@H](C)C3)ncc2F)cc1Cl

- IC50 [19]: > 10 µM
Structure (SMILES): COc1ccc(Nc2nc(N(CC(C)C)CC(C)C)ncc2F)cc1Cl

- IC50 [19]: > 10 µM
Structure (SMILES): COc1cc(Nc2nc(N3C[C@@H](C)N[C@@H](C)C3)ncc2F)ccc1NC(=O)c1ccc(Br)o1

- IC50 [19]: > 20 µM
Structure (SMILES): COc1ccc(Nc2nc(N3C[C@@H](C)N[C@@H](C)C3)ncc2F)cc1NC(=O)c1ccc(Br)o1

- IC50 [19]: > 10 µM
Structure (SMILES): CCCCNc1ncc(F)c(Nc2ccc(OC)c(Cl)c2)n1

- IC50 [19]: > 20 µM
Structure (SMILES): COc1ccc(Nc2nc(N3C[C@@H](C)N[C@@H](C)C3)ncc2F)cc1NC(=O)c1ccc(Br)s1
